Measured values taken from ChEMBL document CHEMBL2346664, “Synthesis, characterization and in vitro anticancer evaluation of novel 1,2,4-triazolin-3-one derivatives” (2013).

Columns and labels:
Assay type in all cases: functional
SR = assay: Growth inhibition of human SR cells assessed as cell growth at 10 '-6 M after 48 hrs by sulforhodamine B assay; settings: read-out: Activity
[1] = Growth inhibition of human HCC2998 cells assessed as cell growth at 10 '-4 M after 48 hrs by sulforhodamine B assay; settings: HCC 2998, 48 h, read-out: Activity
HCT-15 = assay: Growth inhibition of human HCT15 cells assessed as cell growth at 10 '-7 M after 48 hrs by sulforhodamine B assay; settings: HCT-15, 48 h, read-out: Activity
A549 = assay: Growth inhibition of human A549 cells assessed as growth inhibition at 10 uM after 48 hrs by sulforhodamine B assay; settings: A549, 48 h, read-out: GI
In short: (§1)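 Percent growth inhibition from the single 10^-5 M NCI-60 screen, reported as 100 minus growth percent. Growth percent was measured after 48 h drug exposure at 37 °C, 5% CO2, using TCA fixation, SRB staining and absorbance at 515 nm, against untreated controls and time-zero plates.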

OVCAR-3 = assay: Growth inhibition of human OVCAR3 cells assessed as cell growth at 10 '-5 M after 48 hrs by sulforhodamine B assay; settings: OVCAR-3, 48 h, read-out: Activity
[2] = Growth inhibition of human HCC2998 cells assessed as cell growth at 10 '-7 M after 48 hrs by sulforhodamine B assay; settings: HCC 2998, 48 h, read-out: Activity
HOP-92 = assay: Growth inhibition of human HOP92 cells assessed as cell growth at 10 '-4 M after 48 hrs by sulforhodamine B assay; settings: HOP-92, 48 h, read-out: Activity
SF-295 = assay: Growth inhibition of human SF295 cells assessed as cell growth at 10 '-6 M after 48 hrs by sulforhodamine B assay; settings: SF-295, 48 h, read-out: Activity
T47D = assay: Growth inhibition of human T47D cells after 48 hrs by sulforhodamine B assay
UACC-257 = assay: Growth inhibition of human UACC257 cells after 48 hrs by sulforhodamine B assay; settings: UACC-257, 48 h
In short: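 NCI 60-cell-line five-dose screen over 0.01, 0.1, 1, 10 and 100 µM, with 48 h continuous exposure at 37 °C and 5% CO2 after 24 h pre-incubation (5,000–40,000 cells/well). Cells were TCA-fixed (10% final for adherent, 16% for suspension), stained with SRB and read at 515 nm. GI50 was solved from [(Ti−Tz)/(C−Tz)]×100 = 50 against time-zero plates.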

PC-3 = assay: Growth inhibition of human PC3 cells assessed as cell growth at 10 '-4 M after 48 hrs by sulforhodamine B assay; settings: PC-3, 48 h, read-out: Activity
NCI-H522 = assay: Growth inhibition of human NCI-H522 cells assessed as cell growth at 10 '-4 M after 48 hrs by sulforhodamine B assay; settings: NCI-H522, 48 h, read-out: Activity
SK-MEL-5 = assay: Growth inhibition of human SK-MEL-5 cells assessed as cell growth at 10 '-8 M after 48 hrs by sulforhodamine B assay; settings: SK-MEL-5, 48 h, read-out: Activity
MDA-MB-435 = assay: Growth inhibition of human MDA-MB-435 cells assessed as cell growth at 10 '-7 M after 48 hrs by sulforhodamine B assay; settings: MDA-MB-435, 48 h, read-out: Activity
OVCAR-4 [3] = assay: Growth inhibition of human OVCAR4 cells assessed as growth inhibition at 10 uM after 48 hrs by sulforhodamine B assay; settings: OVCAR-4, 48 h, read-out: GI
OVCAR-4 [4] = assay: Growth inhibition of human OVCAR4 cells assessed as cell growth at 10 '-4 M after 48 hrs by sulforhodamine B assay; settings: OVCAR-4, 48 h, read-out: Activity
K562 = assay: Growth inhibition of human K562 cells assessed as cell growth at 10 '-8 M after 48 hrs by sulforhodamine B assay; settings: K562, 48 h, read-out: Activity
COLO 205 [5] = assay: Growth inhibition of human COLO205 cells after 48 hrs by sulforhodamine B assay; settings: COLO 205, 48 h
In short: (§2)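 NCI 60-cell-line five-dose screen. Cells were plated at 5,000–40,000/well by doubling time and grown 24 h at 37 °C, 5% CO2. Time-zero plates were TCA-fixed. Drug from DMSO stock was tested at 0.01, 0.1, 1, 10 and 100 µM final for 48 h continuous exposure. Read-out was SRB at 515 nm. GI50 is the concentration giving 50% reduction in net protein increase versus untreated control.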

RXF 393 = assay: Growth inhibition of human RXF393 cells after 48 hrs by sulforhodamine B assay; settings: RXF 393, 48 h
MCF7 [6] = assay: Growth inhibition of human MCF7 cells after 48 hrs by sulforhodamine B assay; settings: MCF7, 48 h; in short: as §2
COLO 205 [7] = assay: Growth inhibition of human COLO205 cells assessed as cell growth at 10 '-6 M after 48 hrs by sulforhodamine B assay; settings: COLO 205, 48 h, read-out: Activity
In short: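 In the same five-dose SRB screen (48 h, 37 °C, 5% CO2), percentage growth was computed at each concentration from time-zero (Tz), control (C) and treated (Ti) absorbances. The formula was [(Ti−Tz)/(C−Tz)]×100 when Ti ≥ Tz, or [(Ti−Tz)/Tz]×100 when Ti < Tz.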

MCF7 [8] = assay: Growth inhibition of human MCF7 cells assessed as cell growth at 10 '-8 M after 48 hrs by sulforhodamine B assay; settings: MCF7, 48 h, read-out: Activity
[9] = Growth inhibition of human HCC2998 cells assessed as cell growth at 10 '-6 M after 48 hrs by sulforhodamine B assay; settings: HCC 2998, 48 h, read-out: Activity
SF-268 = assay: Growth inhibition of human SF268 cells assessed as cell growth at 10 '-4 M after 48 hrs by sulforhodamine B assay; settings: SF-268, 48 h, read-out: Activity
SK-OV-3 = assay: Growth inhibition of human SKOV3 cells assessed as cell growth at 10 '-4 M after 48 hrs by sulforhodamine B assay; settings: SK-OV-3, 48 h, read-out: Activity
BT-549 = assay: Growth inhibition of human BT549 cells assessed as growth inhibition at 10 uM after 48 hrs by sulforhodamine B assay; settings: BT-549, 48 h, read-out: GI; in short: as §1
[10] = Growth inhibition of human HCC2998 cells assessed as cell growth at 10 '-8 M after 48 hrs by sulforhodamine B assay; settings: HCC 2998, 48 h, read-out: Activity
SK-MEL-2 = assay: Growth inhibition of human SK-MEL-2 cells assessed as cell growth at 10 '-6 M after 48 hrs by sulforhodamine B assay; settings: SK-MEL-2, 48 h, read-out: Activity
HT-29 = assay: Growth inhibition of human HT-29 cells assessed as cell growth at 10 '-8 M after 48 hrs by sulforhodamine B assay; settings: HT-29, 48 h, read-out: Activity
[11] = read-out: LD50 (the source's name)

For `Cc1cc(=O)oc2cc(OCCn3c(C)nn(-c4ccc(Cl)cc4)c3=O)ccc12`, the growth at 1 µM (SR) was 29%, the growth at 100 µM [1] was 17% and the growth at 0.1 µM (HCT-15) was 95%. For the same compound, the inhibition of growth at 10 µM (A549) was 69.8%, the growth at 10 µM (OVCAR-3) was 7% and the growth at 0.1 µM [2] was 91%. The growth at 100 µM (HOP-92) was 32%, the growth at 1 µM (SF-295) was 74% and the GI50 (T47D) was 7.55 µM. The TGI (T47D) was greater than 1 µM, the CC50 (T47D; [11]) was greater than 1 µM and the TGI (UACC-257) was greater than 1 µM. For the same compound, the CC50 (UACC-257; [11]) was greater than 1 µM, the growth at 100 µM (PC-3) was 34% and the growth at 100 µM (NCI-H522) was -22%. It also gave a growth at 0.01 µM (SK-MEL-5) of 97%, a growth at 0.1 µM (MDA-MB-435) of 94% and an inhibition of growth at 10 µM (OVCAR-4 [3]) of 32.9%. The growth at 100 µM (OVCAR-4 [4]) was 40%, the growth at 0.01 µM (K562) was 107% and the GI50 (COLO 205 [5]) was 2.39 µM. It also gave a TGI (COLO 205 [5]) of 7.34 µM, a CC50 (COLO 205 [5]; [11]) greater than 1 µM and a GI50 (RXF 393) of 2.76 µM. The TGI (RXF 393) was 3 µM, the CC50 (RXF 393; [11]) was greater than 1 µM and the GI50 (MCF7 [6]) was 2.7 µM. For the same compound, the TGI (MCF7 [6]) was greater than 1 µM, the CC50 (MCF7 [6]; [11]) was greater than 1 µM and the growth at 1 µM (COLO 205 [7]) was 89%. The growth at 0.01 µM (MCF7 [8]) was 98%, the growth at 1 µM [9] was 76% and the growth at 100 µM (SF-268) was 36%. The growth at 100 µM (SK-OV-3) was -7%, the inhibition of growth at 10 µM (BT-549) was 43.3% and the growth at 0.01 µM [10] was 95%. It also gave a growth at 1 µM (SK-MEL-2) of 112% and a growth at 0.01 µM (HT-29) of 104%.
